Measurements taken from PubChem BioAssay AID463093 (The Scripps Research Institute Molecular Screening Center, 2010).
Calls of active or inactive are those of the source.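 Rule for the calls: active = compound blocking at least 90% of GSTO1 probe labeling in gels, or giving a GSTO1 band over fivefold background; inactive = the rest.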

Biological target: Glutathione S-transferase omega-1 (Homo sapiens) (UniProt P78417)
Assay: in situ GSTO1 inhibition versus click-labeling – cell-based, MDA-MB-435, competitive ABPP, click chemistry, fluorescence, mechanism study for GSTO1 inhibitor project, late-stage follow-up (AID 463093)
Settings: MDA-MB-435 in situ competitive ABPP, gel fluorescence; for fold labeling / inhibition: stronger effect = higher value; for inhibition: in situ competitive ABPP
In short: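 dosing = 1, 0.5, 0.25 µM compound | material = MDA-MB-435 cells, in situ treatment | quantity = soluble proteome adjusted to 1 mg/mL protein | detection = SDS-PAGE in-gel fluorescence | times = compound on cells 1 h 37 °C, click labeling 1 h 25 °C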

Chain of Glutathione S-transferase omega-1 (Homo sapiens) (P78417 whole entry, looked up): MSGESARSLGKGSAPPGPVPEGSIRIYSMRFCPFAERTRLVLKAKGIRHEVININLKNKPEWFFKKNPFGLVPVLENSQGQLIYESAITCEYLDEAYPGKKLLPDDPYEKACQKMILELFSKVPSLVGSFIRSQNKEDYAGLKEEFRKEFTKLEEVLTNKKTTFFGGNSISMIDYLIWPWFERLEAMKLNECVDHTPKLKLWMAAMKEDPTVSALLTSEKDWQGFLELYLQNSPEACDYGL

## C#CCN(CCCN(C(=O)CCl)c1ccc([N+](=O)[O-])cc1)C(=O)C(F)(F)F
Direct ABPP, click chemistry
  outcome: active
Direct ABPP, click chemistry, click labeling 0.25 uM, at 0.25 µM
  fold labeling: > 5
Direct ABPP, click chemistry, click labeling 0.5 uM, at 0.5 µM
  fold labeling: > 5
Direct ABPP, click chemistry, click labeling fold over background 1 uM, at 1 µM
  fold labeling: > 5
At 1 µM
  inhibition: 100%
inhibition, at 0.25 µM
  inhibition: 99%
inhibition, at 0.5 µM
  inhibition: 100%
